# Assay outcomes: PubChem, several laboratories
# PG9 Ab binder: binders of HIV-1 gp120 antibody PG9, primary screen, biochemical, TR-FRET | HIV-1 gp120 / PG9 antibody interaction | TR-FRET gp120-PG9 antibody binding | inhibition, % at 6.7 µM | 360,000 compounds, 0.43% hits | AID 624416, 2012; in the data active = inhibition above about 8.5%
# Rev-erbA mod: modulators of Rev-erb alpha DNA binding, primary screen, biochemical, FITC-DNA, fluorescence polarization, uHTS; activity, % at 10 µM; Rev-erbα–FITC-DNA binding, 90 min; 370,000 compounds, 0.79% hits; AID 1259318, 2017; Nuclear receptor subfamily 1 group D member 1 (Homo sapiens), P20393;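 active = activity above about 14%, limit read from the data; passing the limit was not always enough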
# NR2E3 ag-1: NR2E3 agonists in two-hybrid cells, primary screen, cell-based, luminescence, CHO-S, Gal4-NCOR/VP16-NR2E3; 360,000 compounds, 0.35% hits; inhibition of corepressor binding, % at 3.98 µM; AID 602229, 2012; luciferase;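 active = inhibition above the mean of all tested compounds plus 3 SD, cut at about 70% in these data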;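 also: higher means lower luciferase signal from less NR2E3 corepressor binding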
# NR2E3 ag-2: inhibitors of NR2E3-RetCOR corepressor binding, primary screen, NR2E3 agonist project, biochemical, TR-FRET, GST-NR2E3, biotin-RetCOR; 320,000 compounds, 0.12% hits; inhibition of corepressor binding, % at 4.78 µM; 1536-well;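 active = percent inhibition above the cutoff of mean plus 3 SD of all tested compounds, set per screening campaign, cut at about 20% in these data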
#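 Test system – NR2E3–RetCOR corepressor complex · Quantity – NR2E3 fusion 1.35 nM · Buffer or medium – Tris pH 7.5 · Incubation – Compound–protein incubation for 5 h at 4 °C · Technique – TR-FRET, Eu(K)-anti-GST donor, streptavidin-D2 acceptor, ex 340, em 617/671 nm · Evaluation – percent inhibition of 671/617 nm emission ratio versus biotin and DMSO controls · Plate – 1536-well format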
# MC4R barr agon: MC4R agonists recruiting beta-arrestin, primary screen, cell-based, luminescence, agonist arm of biased-ligand search. Melanocortin receptor 4 (Homo sapiens), P32245. U2OS MC4R beta-arrestin complementation; percent of melanotan II response, DMSO zero. activation, % at 8.9 µM. 360,000 compounds, 0.98% hits. AID 540308, 2011;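 active = activation above a per-plate cutoff, the mean activation of sample wells on that plate plus 3 SD, cut at about 8% in these data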
# Target sequence (P32245 whole entry, looked up): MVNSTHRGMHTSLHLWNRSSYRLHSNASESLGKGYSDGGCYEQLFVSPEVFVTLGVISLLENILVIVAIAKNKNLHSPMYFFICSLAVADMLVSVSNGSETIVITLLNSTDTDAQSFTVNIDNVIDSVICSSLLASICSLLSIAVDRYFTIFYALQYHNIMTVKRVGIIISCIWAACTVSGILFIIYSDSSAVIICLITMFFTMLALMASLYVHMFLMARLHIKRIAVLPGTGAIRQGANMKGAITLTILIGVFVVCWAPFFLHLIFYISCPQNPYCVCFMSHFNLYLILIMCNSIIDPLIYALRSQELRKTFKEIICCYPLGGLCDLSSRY
# MC4R antag cAMP: MC4R antagonists of cAMP signaling, primary screen, cell-based, TR-FRET, antagonist arm of biased-ligand search | inhibition, % at 6.5 µM | MC4R-expressing cells, MTII-stimulated cAMP, LANCE TR-FRET | AID 540295, 2011 | 360,000 compounds, 0.48% hits;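 active = inhibition above its plate's cutoff, the mean of tested wells on that plate plus 3 SD, cut at about 29% in these data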
#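 Assay system: human MC4R-expressing U2OS cells; reagent: Melanotan II stimulation of cells; dosing: 6.5 µM single dose; timing: compound 30 min, challenge 1 h, detection 1 h; signal: TR-FRET cAMP assay; replicates: one well per compound, no replicates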
# Hits are given with their value; i = inactive; nt = not tested or not shown. Shown are actives, neighbours in structure and some others; about 2.7% of the full set was active somewhere.
SMILES,PG9 Ab binder,Rev-erbA mod,NR2E3 ag-1,NR2E3 ag-2,MC4R barr agon,MC4R antag cAMP
Cc1cccc(NC(=O)Cn2nnc(C(=O)NCc3cccs3)c2N)c1C,i,i,i,i,9.0,i
O=C(Nc1cc(Cl)cc(Cl)c1)c1ccc(Cn2c(=O)[nH]c3ccsc3c2=O)cc1,nt,nt,i,i,20.4,i
CC(C)(C)OC(=O)NCc1ccc(CNC(=O)c2[nH]cnc2C(=O)Nc2ccccc2F)cc1,i,i,i,nt,9.3,i
C=CCNc1nc(Cl)nc(Nc2cc(Cl)ccc2OC)n1,i,i,i,nt,8.8,i
O=C(OCn1ncc(Cl)c(Cl)c1=O)c1ccc(C(F)(F)F)cc1,i,i,i,nt,i,33
CCOC(=O)/C=C1/SCC(=O)N1Cc1ccc(Br)cc1,i,i,i,nt,i,i
Oc1ccc(Oc2ccc3c(C(F)(F)F)cc(C(F)(F)F)nc3n2)cc1,i,i,i,i,15,i
CS(=O)(=O)c1sc(C#N)c2c1C(=O)CC(c1ccccc1)C2 (centres undefined),i,i,i,i,i,32.9
COc1ccc(C(=O)c2sc3nc(-c4ccc(OC)cc4)ccc3c2N)cc1,i,i,i,i,9.2,i
Cc1cc(NC(=O)Nc2ccccc2F)ccc1Br,i,i,i,i,8.7,i
Cc1nc(N2CCN(c3ccccn3)CC2)c2c(C)c(C(=O)Nc3ccc(F)cc3F)sc2n1,i,i,i,i,i,i
CCC1S/C(=N/N=C/c2cccs2)NC1=O (centres undefined),i,i,i,i,i,i
O=C(CCN1CCN(c2ccccc2)CC1)Nc1cccc(Br)c1,i,i,i,i,8.6,i
O=C(/C=C/c1ccco1)NC(=S)Nc1ccc(N2CCOCC2)c(Cl)c1,i,i,i,i,22,i
COCCCNC(=O)C[C@@H]1C(=O)N(CCc2ccc(Cl)cc2)C2=CCCCC[C@]21C(=O)OC,nt,i,nt,nt,nt,nt
COc1ccc(/C=C/c2ccccc2)cc1[C@H]1[C@@H]2C=CCC[C@@]2(C)C(=O)N1Cc1ccccc1,i,i,i,i,i,i
Cc1ccc(NC(=O)CSc2nnc(NC(=O)C(C)C)s2)c(C)c1,i,i,i,i,i,i
CCCCN1C(=O)C(CC(=O)NC2CC2)CC(C(=O)N2CCOCC2)=C1C (centres undefined),i,i,i,nt,i,i
O=C(O)c1cccc(Nc2nc(-c3ccc([N+](=O)[O-])cc3)nc3ccccc23)c1,i,i,i,nt,i,i
C=CC[C@H](CC(=O)N[C@H](CO)Cc1ccccc1)C(=O)N[C@H](COC(=O)[C@@H](CC=C)CC(=O)OC(C)(C)C)Cc1c[nH]c2ccccc12,i,i,i,nt,8.3,i
C/C(=N\NC(=O)CNc1cccc(C(F)(F)F)c1)c1ccc(Br)cc1,i,i,i,i,8.3,i
COc1ccc(S(=O)(=O)Nc2ccc3c(c2)n(C)c(=O)n3C)cc1C,i,i,i,i,i,i
O=C(Nc1ccc(Br)cn1)c1ccc(COc2c(F)c(F)cc(F)c2F)o1,i,i,i,i,8.4,i
Cc1ccc(Oc2nc(-c3ccccc3)ncc2S(C)(=O)=O)cc1,i,i,i,i,8.4,i
COc1ccc2nc(N3C(=O)CNC3=S)sc2c1,i,i,i,i,i,i
SMILES,PG9 Ab binder,Rev-erbA mod,NR2E3 ag-1,NR2E3 ag-2,MC4R barr agon,MC4R antag cAMP
O=C(N/N=C/c1sc(=O)n(Cc2ccc(Br)cc2)c1Cl)c1ccco1,i,i,i,i,26,i
COc1ccc(N2CCN(C(=O)C3CCCN(S(=O)(=O)c4ccc5c(c4)oc(=O)n5C)C3)CC2)cc1 (centres undefined),i,i,i,i,i,i
CCC(C)C(NC(=O)C1CCC(C)CC1)C(=O)NC(C(=O)OC)C(C)C (centres undefined),i,i,i,i,i,i
Cn1cc(-c2ccc(C(=O)Nc3cccc(Oc4ccccc4)c3)c3occc23)cn1,i,i,i,nt,9.2,i
CCOc1ccccc1NS(=O)(=O)c1cccc2nsnc12,i,i,i,i,i,i
NS(=O)(=O)c1ccc(N=Nc2c(=O)[nH]n3c(=O)c4c([nH]c23)CCCC4)cc1,i,i,i,i,i,i
CCc1nc2c(OCc3ccc(C(F)(F)F)cc3)cccn2c1N(C)C(=O)c1ccco1,i,i,i,nt,i,i
COc1ccc(-c2sc3ccc(N4CCOCC4)cc3c2C#CCO)cc1,i,i,i,nt,i,i
CCOc1ccc(CN(C)C(=O)CNC(=O)c2sc3ccccc3c2Cl)cc1,i,i,i,i,i,i
C=CCNc1nc(-c2cccc(OC)c2O)nc2ccccc12,i,i,i,i,9.4,i
O=C(NCCN1CCN(c2ccccc2)CC1)Nc1ccc(Cl)cc1,i,i,i,i,9.2,i
O=C(COC(=O)c1n[nH]c2ccccc12)Nc1ccc(Cl)cc1[N+](=O)[O-],i,i,i,i,9.1,i
CC(/C=N/NC(=O)c1cc(-c2ccc(C)o2)[nH]n1)=C\c1ccccc1,i,i,i,i,9.2,i
Cc1cccc(NC(=O)c2cc3ccccc3nc2C)c1,i,i,i,i,i,i
CN(C)c1ccc(C#Cc2ccc3cc(CCO)oc(=O)c3c2)cc1,nt,nt,i,i,i,43.0
Cc1ccc(C(=O)Nc2ccc(OCc3ccccc3)cc2)cc1[N+](=O)[O-],i,i,i,i,9.5,i
CC1CCN(S(=O)(=O)c2ccc(N/N=C(/C#N)C(N)=O)cc2)CC1,i,i,i,i,i,i
COc1cc(C2Nc3ccccc3C(=O)N2c2ccccc2)c(Br)cc1OCC(=O)O (centres undefined),i,i,i,i,i,i
Cc1cc(-c2nnc3n2N=C(c2ccc(-c4ccccc4)cc2)CS3)n[nH]1,i,i,i,i,9.3,i
COc1cccc(-c2nc(NCc3ccco3)c3ccccc3n2)c1O,i,i,i,i,18,i
